Assay results as given in ChEMBL document CHEMBL3091410, “Enmein-type 6,7-seco-ent-kauranoids from Isodon sculponeatus” (J Nat Prod, 2013).

Assays:
HL-60 = experiment: Cytotoxicity against human HL60 cells after 48 hrs by MTS assay; format: functional, cell-based; conditions: HL-60, 48 h
In short: (§1)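 Lines obtained from ATCC, grown in RPMI-1640 or DMEM with 10% FBS at 37 °C, 5% CO2. Adherent cells seeded at 1 × 10^5 cells/mL and allowed to attach 12 h; suspension cells seeded just before dosing. Range of concentrations tested in triplicate for 48 h. MTS then added for 4 h at 37 °C, cells lysed in 20% SDS-50% DMF, OD read at 490 nm. IC50 by Reed and Muench method.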

A549 = experiment: Cytotoxicity against human A549 cells after 48 hrs by MTS assay; format: functional, cell-based; conditions: A549, 48 h; in short: as §1
SW480 [1] = experiment: Cytotoxicity against human SW480 cells after 48 hrs by MTS assay; format: functional, cell-based; conditions: SW480, 48 h; in short: as §1
SMMC-7721 = experiment: Cytotoxicity against human SMMC7721 cells after 48 hrs by MTS assay; format: functional, cell-based; conditions: SMMC-7721, 48 h; in short: as §1
MCF7 = experiment: Cytotoxicity against human MCF7 cells after 48 hrs by MTS assay; format: functional, cell-based; conditions: MCF7, 48 h; in short: as §1
RAW264.7 = experiment: Inhibition of LPS-stimulated NO production in mouse RAW264.7 cells after 18 hrs by Griess assay; format: functional, cell-based; conditions: RAW264.7, 18 h
In short: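 RAW264.7 macrophages, 2 × 10^5 cells/well in RPMI 1640 with 10% FBS, preincubated 24 h. Serial dilutions up to 25 μM (DMSO stock diluted in medium) given with 1 μg/mL LPS for 18 h. Supernatant mixed 1:1 with Griess reagent, in triplicate, 5 min; absorbance at 570 nm. Parallel MTS viability check under the same 18 h conditions.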

SW480 [2] = experiment: Potency index, ratio of cisplatin IC50 to compound IC50 for human SW480 cells; format: functional

IC50 (RAW264.7) [µM] | Compound | IC50 (HL-60) [µM] | IC50 (A549) [µM] | IC50 (SW480 [1]) [µM] | IC50 (SMMC-7721) [µM] | IC50 (MCF7) [µM] | Ratio IC50 (SW480 [2])
 | C=C1[C@@H]2CC[C@@H]3[C@](C2)(C(=O)O[C@H]2CCC(C)(C)[C@H]4[C@H](O)OC[C@@]243)[C@@H]1O | > 40 | > 40 | > 40 | > 40 | > 40 | 
2.2 | C=C1C(=O)[C@]23C[C@H]1CC[C@H]2[C@@]12CO[C@@H](O)[C@@H]1C(C)(C)CC[C@@H]2OC3=O | 2.8 | 3.2 | 1 | 3.5 | 2.6 | 15
 | C=C1[C@H]2C[C@@]3(C(=O)O[C@H]4CCC(C)(C)[C@H]5[C@H](O)OC[C@@]45[C@@H]3[C@@H]3O[C@@H]32)[C@@H]1O | > 40 | > 40 | > 40 | > 40 | > 40 | 
 | C=C1[C@@H]2C=C[C@@H]3[C@](C2)(C(=O)O[C@H]2CCC(C)(C)[C@H]4[C@H](O)OC[C@@]243)[C@@H]1O | > 40 | > 40 | > 40 | > 40 | > 40 | 
 | C=C1[C@@H](O)[C@]23C[C@@]1(O)C[C@@H](O)[C@H]2[C@]12CO[C@@H]4OC[C@](C)(CC[C@@H]1OC3=O)[C@@H]42 | > 40 | > 40 | > 40 | > 40 | > 40 | 
 | CC1(C)[C@H](O)C[C@@H]2OC(=O)[C@@]34C[C@@H](C[C@@H](O)[C@H]3[C@]23CO[C@@H](O)[C@H]13)[C@](C)(O)C4=O | > 40 | > 40 | > 40 | > 40 | > 40 | 
 | C=C1C(=O)[C@]23C[C@H]1CC[C@H]2[C@@]12CO[C@@H](O)[C@@H]1C(C)(C)[C@@H](O)C[C@@H]2OC3=O [ENEMIN] | > 40 | > 40 | > 40 | > 40 | > 40 | 
 | C=C1C(=O)[C@]23C[C@H]1C[C@H](O)[C@H]2[C@@]12CO[C@@H](O)[C@@H]1C(C)(C)CC[C@@H]2OC3=O [EPINODOSIN] | > 40 | > 40 | > 40 | > 40 | > 40 | 
18.4 | C=C1C(=O)[C@]23C[C@H]1C[C@@H](O)[C@H]2[C@@]12CO[C@@H](O)[C@@H]1C(C)(C)CC[C@@H]2OC3=O [NODOSIN] | 15 | > 40 | 12.1 | 27 | 23.5 | 
 | CC(=O)O[C@H]1C(=O)[C@@]2(C)[C@H]([C@H](OC(=O)c3ccccc3)[C@]3(O)C[C@H](OC(=O)[C@H](O)[C@@H](NC(=O)c4ccccc4)c4ccccc4)C(C)=C1C3(C)C)[C@]1(OC(C)=O)CO[C@@H]1C[C@@H]2O [PACLITAXEL] | < 0.008 | < 0.008 | < 0.008 | < 0.008 | < 0.008 | 
9.1 | C=C1C(=O)[C@]23C[C@H]1C[C@@H](O)[C@H]2[C@]12CO[C@@H]4OC[C@](C)(CC[C@@H]1OC3=O)[C@@H]42 [SCULPONEATIN A] | 12.7 | 17.1 | 3.5 | 15.2 | 15 | 
 | C=C1[C@@H]2C[C@@H](O)[C@@H]3[C@](C2)(C(=O)O[C@H]2CC[C@@]4(C)CO[C@H]5OC[C@]23[C@H]54)[C@@H]1O [SCULPONEATIN B] | > 40 | > 40 | > 40 | > 40 | > 40 | 
